# TAAR1 antag: antagonists of human TAAR1; CHO RD-HGA16 TAAR1, Fluo-8 calcium fluorescence, antagonist; inhibition, % at 3 µM; 1.5% of 360,000 active;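 active = inhibition above a per-plate cutoff, the mean inhibition of test compounds on that plate plus 3 SD, cut at about 49% in these data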
# Target sequence (Q96RJ0 whole entry, looked up): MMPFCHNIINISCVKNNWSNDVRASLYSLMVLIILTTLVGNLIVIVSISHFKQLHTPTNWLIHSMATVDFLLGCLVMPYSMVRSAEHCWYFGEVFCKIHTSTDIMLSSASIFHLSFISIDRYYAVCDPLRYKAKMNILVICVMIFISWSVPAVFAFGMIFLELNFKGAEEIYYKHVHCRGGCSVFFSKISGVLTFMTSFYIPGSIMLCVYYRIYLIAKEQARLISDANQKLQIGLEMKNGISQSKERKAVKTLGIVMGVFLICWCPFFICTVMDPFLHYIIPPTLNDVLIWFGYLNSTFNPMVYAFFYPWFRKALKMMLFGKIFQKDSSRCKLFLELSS
#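 Test system: CHO RD-HGA16 cells bearing hTAAR1 | Reagent: β-PEA, EC80 | Compound dosing: 3 µM, single point | Schedule: Dye loading 75 min at 37 °C, then 30 min room temperature | Signal: Calcium fluorescence with Fluo-8 | Evaluation: Percent inhibition of PEA-evoked calcium signal, max/basal emission ratio | Control set: DMSO-only wells and EC80 β-PEA-stimulated wells | Repeats: Singlicate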
# TAAR1 agonist: human TAAR1 agonism; Q96RJ0; CHO RD-HGA16 TAAR1, Fluo-8 calcium fluorescence; vehicle wells 0%, saturating PEA agonist 100%; activation, % at 3 µM; 0.99% of 360,000 active; AID 624467;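 active = activation above the mean activation of all test compounds in the run plus 3 SD, cut at about 38% in these data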
#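 Repeats: no replicates (n 1) | Material: CHO-derived RD-HGA16 cells with stable Gα16 and human TAAR1 | Technique: Kinetic Fluo-8 calcium fluorescence | Schedule: 17-24 h seeding, 75 min 37 °C dye, 30 min RT | Evaluation: % activation from peak over basal fluorescence ratio, DMSO-to-PEA scaled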
# rCAG RNA binder: molecules binding r(CAG) RNA repeats; r(CAG) RNA repeat, TO-PRO-1 dye displacement fluorescence; inhibition, % at 3 µM; 1.3% of 370,000 active; AID 651821;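 active = inhibition above the plate cutoff, the mean of all test compounds on that plate plus 3 SD, cut at about 35% in these data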;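 also: higher means more dye released from RNA so lower well fluorescence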
# HCV core dimer: HCV core protein dimerization inhibition; inhibition, % at 5 µM; 0.33% of 300,000 active; TR-FRET GST/Flag-core106 dimerization, 1536-well;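 active = inhibition above the mean of all tested compounds plus 3 SD, set per screening campaign, cut at about 45% in these data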
#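 Test system: GST/Flag-tagged HCV core106 proteins; Medium: KF-containing HEPES buffer, pH 7.45, DTT, CHAPS, BSA; Times: compound-protein-antibody incubation 4 h at 22.5 °C; Detection: TR-FRET 671 and 617 nm emission; Benchmarks: wells lacking GST-core106 and wells with excess unlabelled core106.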
# NS3 helicase inh: inhibitors of Hepatitis C virus NS3 helicase | NS3 helicase DNA unwinding, Cy5 molecular beacon fluorescence | AID 1800 | 0.56% of 290,000 active | inhibition, % at 10.9 µM;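 active = inhibition above the mean of all tested compounds plus 3 SD, set per campaign, cut at about 35% in these data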
#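 System: HCV NS3 helicase fragment; control set: DMSO and thioflavine S; technique: Cy5 fluorescence at 0 and 60 min, beacon hairpin quenching; reagent: beacon DNA duplex substrate plus ATP; replicates: singlicate; schedule: 1 h reaction at 25 °C, ATP-initiated; medium: MOPS buffer pH 6.5 with MgCl2, DTT, Tween20, BSA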
# TAAR1 ag confirm: confirmation of human TAAR1 agonists; CHO RD-HGA16 TAAR1, Fluo-8 calcium fluorescence; scaled: DMSO 0%, maximal phenethylamine 100%; 82% of 2,400 active; activation, % at 3 µM; shares compounds with TAAR1 agonist;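 active = activation above a cutoff set at the run's mean compound activation plus 3 SD, cut at about 39% in these data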
# Ga16 ag counter: nonselective agonism, TAAR1 counter-screen; CHO-Ga16 parental, Fluo-8 calcium fluorescence; normalized to maximal ATP response, DMSO zero; AID 651787; activation, % at 3 µM; 50% of 2,400 active; shares compounds with TAAR1 agonist;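 active = activation above the run cutoff, the mean activation over all tested wells plus 3 SD, cut at about 12% in these data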
# TAAR1 desens: counter-screen for human TAAR1 agonists: agonists that desensitize TAAR1; CHO RD-HGA16 hTAAR1, Fluo-8 calcium, beta-PEA response inhibition; shares compounds with TAAR1 agonist; inhibition, % at 3 µM; 46% of 2,400 active; AID 651951;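 active = inhibition above the run cutoff, the mean inhibition of all test compounds plus 3 SD, cut at about 49% in these data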;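 also: beta-PEA stimulus applied at its EC80; loss of beta-PEA calcium signal after compound pretreatment read as receptor desensitization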
# Ga16 nonsel ant: nonselective Ga16 antagonism, counter-screen; inhibition, % at 3 µM; AID 651952; 39% of 2,400 active; CHO-Ga16 ATP-induced calcium, Fluo-8 fluorescence; shares compounds with TAAR1 agonist;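 active = inhibition above the plate's mean compound inhibition plus 3 SD, computed per plate, cut at about 22% in these data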
# Hits are given with their value; i = inactive; nt = no result given. Hits are enriched below; roughly 3.7% of the tested compounds scored in any of these assays.
SMILES,TAAR1 antag,TAAR1 agonist,rCAG RNA binder,HCV core dimer,NS3 helicase inh,TAAR1 ag confirm,Ga16 ag counter,TAAR1 desens,Ga16 nonsel ant
C[N+](C)(C)c1ccc(/C=N/Nc2nc(Cl)c(C#N)c(Cl)c2Cl)cc1,i,i,i,i,i,nt,nt,nt,nt
CCOC(=O)C(NCCc1ccccc1)(NC(C)=O)C(F)(F)F (configuration not stated),nt,nt,i,i,i,nt,i,nt,i
CC1(C)CCC(=O)N2CC[C@H]3C[C@H](OC(=O)Nc4ccccc4)C[C@@H]1[C@H]32,i,58.3,i,i,i,52.0,i,i,i
Cc1ccc(CNC(=O)OC2CC3CC2[C@H]2CCCCN2C3=O)cc1 (some centres not stated),i,54,i,nt,nt,i,i,i,i
Cc1cc(N(C)C)nc(Nc2ccccc2)n1,87.3,92.0,i,nt,nt,107.8,i,99.1,i
O=C(CNS(=O)(=O)c1ccc(F)cc1)N1CCN(c2ccccn2)CC1,nt,nt,i,nt,nt,nt,nt,nt,nt
O=C(c1ccc(F)cc1)n1ccc2ccc(-c3ccc4ccn(Cc5ccccc5)c4c3)cc21,nt,nt,i,nt,nt,nt,nt,nt,nt
Cn1c(=O)c(NCCc2ccccc2)c2c3c(cccc31)C(=O)c1ccccc1-2,103.7,407.3,i,i,i,346.4,305.1,103.3,95.4
Cn1c(=O)c2[nH]c(Nc3ccccc3)nc2n(C)c1=O,i,73.7,i,i,i,70.6,i,61.2,i
Fc1ccc(-c2nc3c(Cl)cc(C(F)(F)F)cn3c2Cc2ccsc2)cc1,i,i,i,nt,nt,nt,nt,nt,nt
O=C(O)/C=C/C(=O)NCc1csc2ccccc12,nt,nt,i,i,i,nt,i,nt,i
CCCC1CCC2(CCC(=O)N2CCOC)CC1 (configuration not stated),nt,nt,i,nt,nt,nt,nt,nt,nt
O=C(NCC(=O)N(c1ccc(F)cc1)C(C(=O)NCC1CCCO1)c1ccccc1)c1ccco1 (configuration not stated),i,i,i,i,i,nt,nt,nt,nt
Cn1c(=O)c(NCCO)c2c3c(cccc31)C(=O)c1ccccc1-2,57.7,285.0,i,i,i,51.5,157.8,i,48.2
CNCCc1ccccn1,58,81,i,i,i,92,i,82,i
N=C1/C(=C\c2coc3ccccc3c2=O)C(=O)N=C2SC=CN12,60,148,i,i,i,110,118,75,75
C[C@H](NC(=O)c1[nH]cnc1C(=O)N[C@H](C)c1ccccc1)c1ccccc1,i,47,i,nt,nt,41,i,i,i
CCN1CCc2c(sc(NC(=O)Nc3ccc(Cl)c(Cl)c3)c2C(N)=O)C1,101.5,177.8,i,i,i,164.3,176.8,90.1,88.1
CN1CCN(C(c2ccc(C(F)(F)F)cc2)c2cc(Cl)c3cccnc3c2O)CC1 (configuration not stated),i,119,i,i,i,129,106,81,44
O=C1/C(=C\c2ccc(Br)o2)Cc2ccccc21,i,50.4,i,i,i,i,i,i,i
CCn1c2ccccc2c2cc(C=NNC(=O)c3ccoc3C)ccc21,nt,nt,i,nt,nt,nt,nt,nt,nt
Cc1ccc(Cn2nnc(C(=O)Nc3cccc(C)c3C)c2N)cc1,81,118,i,i,i,123,85,87,59
CCOC(=O)C(=O)N1CCC(C(=O)NC2CCCc3ccccc32)CC1 (configuration not stated),nt,nt,i,nt,nt,nt,nt,nt,nt
CC(=O)c1cc(-c2cccc(C(C)C)c2)c(=O)n2c1CCC2,nt,nt,i,nt,nt,nt,nt,nt,nt
N#Cc1ccc(/C=C2\CC3(OC(=O)C4CCCC4)CCCN2C3)cc1 (configuration not stated),nt,nt,i,nt,nt,nt,nt,nt,nt
SMILES,TAAR1 antag,TAAR1 agonist,rCAG RNA binder,HCV core dimer,NS3 helicase inh,TAAR1 ag confirm,Ga16 ag counter,TAAR1 desens,Ga16 nonsel ant
O=C(CN(Cc1ccccc1)S(=O)(=O)c1ccccc1)N/N=C/c1ccc([N+](=O)[O-])cc1,i,i,i,i,i,nt,nt,nt,nt
CCc1nc2c(c(=O)c3ccccc3n2C)c(=O)n1C1CCCCCC1,i,66,i,i,i,74,55,i,i
O=C(CSc1nnc(-c2ccccc2)n1-c1ccc(Cl)cc1)Nc1ccc2cn[nH]c2c1,nt,nt,i,nt,nt,nt,nt,nt,nt
Cc1ccc(S(=O)(=O)n2nc(OC(=O)c3c(F)cccc3Cl)cc2N)cc1,i,60,i,i,i,65,27,i,i
CC(c1ccccc1)c1nnc(NC(=O)Nc2ccccc2F)s1 (configuration not stated),i,i,i,nt,i,nt,nt,nt,nt
CC(C)(C)OC(=O)/C=C/[C@H](CCCCl)Sc1ccc(C(C)(C)C)cc1,nt,nt,i,nt,nt,nt,nt,nt,nt
CCN(CC)C(=O)CC[C@@H]1CC[C@]2(CCCN(Cc3ccc(Cl)cc3)C2)O1,nt,nt,i,nt,nt,nt,nt,nt,nt
O=C(N/N=C/c1ccncc1)c1cc2ccccc2o1,i,i,i,i,i,nt,nt,nt,nt
O=C(N[C@H](C(=O)N1CCC[C@H]1C(=O)NC1CCCC1)C1CCCCC1)C1CC1,i,i,i,nt,nt,nt,nt,nt,nt
C[C@H](O)[C@@H]1CN2CCc3c([nH]c4c(-c5ccccc5)cccc34)[C@@H]2C[C@@H]1N(C)CC1CCCCC1,nt,nt,i,nt,nt,nt,nt,nt,nt
O=S1(=O)C=CCN1Cc1cn(Cc2ccc(F)cc2)nn1,nt,nt,i,nt,nt,nt,nt,nt,nt
c1ccc(CCNc2c3c(nc4ncnn24)CCC3)cc1,i,62.2,i,i,i,89.8,i,i,i
Cc1ccccc1Cn1cc(CN2[C@H](C)COc3cc(Br)ccc3S2(=O)=O)nn1,nt,nt,i,nt,nt,nt,nt,nt,nt
O=C(Cc1ccc(Cl)cc1)NC(=S)Nc1ccccc1N1CCOCC1,52.0,64.9,i,i,i,71.7,44.1,57.1,33.6
Oc1ccc(C2CNCc3sccc32)cc1O (configuration not stated),78,92,i,i,nt,105,i,95,i
CCOc1ccc(NC(=O)Cn2nnc(-c3ccccc3F)n2)cc1,i,75,i,i,i,i,i,i,i
CC1CCN(C(=O)c2ccc3c(c2NCCO)C(=O)c2ccccc2C3=O)CC1,i,48,i,i,i,i,i,i,25
COc1ccc(S(=O)(=O)N(Cc2ccccc2)Cc2nc3ccccc3c(=O)[nH]2)cc1,i,i,i,i,i,nt,nt,nt,nt
CCC(CC)C(=O)Nc1cccc(C(=O)Nc2ccc(OC)cc2[N+](=O)[O-])c1,77,78,i,i,i,45,i,i,i
S=C(Nc1ccc(Cl)c(Cl)c1)NC1CCN(Cc2ccccc2)CC1,74.4,112.4,i,i,i,98.3,56.6,89.3,67.3
COc1cc(CN2CCCC(C(=O)c3ccc(C(C)(C)C)cc3)C2)cc(OC)c1O (configuration not stated),i,53.9,i,i,i,i,i,i,i
COC(=O)NC1c2ccccc2Oc2ccc(C)cc21 (configuration not stated),i,42.8,i,i,i,83.4,38.1,75.7,33.5

# From PubChem BioAssay
